Measurements taken from ChEMBL document CHEMBL4321829, “Chagas Disease Drug Discovery: Multiparametric Lead Optimization against Trypanosoma cruzi in Acylaminobenzothiazole Series” (J Med Chem, 2019).
Converted amounts (≈) assume the structure as drawn. The source made the active and inactive calls. No cut-off for these calls is given here.

Tests used:
Trypanosoma cruzi [1] = test: Antitrypanosomal activity against Trypanosoma cruzi Tulahuen trypomastigotes beta-galactosidase infected in rat H9c2 cells measured after 72 hrs by DRAQ5 DNA dye based confocal microscopic analysis; type: functional, organism-based; conditions: H9c2, 72 h
[2] = Selectivity index, ratio of IC50 for rat H9c2 cells to IC50 for antitrypanosomal activity against Trypanosoma cruzi Tulahuen trypomastigotes beta-galactosidase infected in rat H9c2 cells; type: toxicity, cell-based; conditions: read-out: Ratio IC50
H9c2 = test: Cytotoxicity against rat H9c2 cells assessed as reduction in cell viability; type: cell-based
Trypanosoma cruzi [3] = test: Antitrypanosomal activity against Trypanosoma cruzi Tulahuen C4 trypomastigotes harboring beta-galactosidase infected in mouse 3T3 cells after 90 mins by luminescence based assay; type: functional, organism-based; conditions: Tulahuen C4, NIH3T3, 1.5 h
Trypanosoma cruzi [4] = test: Antitrypanosomal activity against tdTomato red expressing Trypanosoma cruzi CL trypomastigotes infected in C57BL/6 mouse at 50 mg/kg administered for 2 days and measured after 4 to 6 days post infection; type: functional, organism-based
How it was run: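 Baseline footpad fluorescence was imaged on day 2. A single 50 mg/kg dose in 1% carboxymethyl cellulose/0.1% Tween 80 was then given. Imaging was repeated at day 4 or 6. IVA was calculated from the treated versus untreated fluorescence change. Controls were 50 mg/kg benznidazole and untreated mice.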

[5] = Kinetic solubility of compound by charged aerosol detection method; type: physicochemical; conditions: read-out: Kinetic_solubility
[6] = Solubility of compound in FASSIF at 1 mg incubated for 4 hrs by HPLC-UV analysis; type: physicochemical
How it was run: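 1 mg of solid compound was shaken in 1 mL FaSSIF at pH 6.5, at 900 rpm for 4 h at room temperature. The suspension was filtered and the supernatant quantified by HPLC-UV against a single-point DMSO standard. The dynamic range was 1–1000 μg/mL.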

[7] = Half life in CD-1 mouse at 5 mg/kg, iv after 5 mins to 24 hrs by LC-MS/MS analysis; type: ADME, organism-based; conditions: in vivo
How it was run: (§1)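 Male CD-1 mice (n=3) received a 5 mg/kg i.v. bolus in 5% DMSO/20% encapsine in saline. Blood was drawn at 5, 15, 30 min and 1, 2, 4, 8 and 24 h, diluted 1/2 with water and frozen.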

[8] = Ratio of drug level in blood to plasma in human at 1 uM after 1 hr by LC-MS/MS analysis; type: ADME, cell-free
How it was run: (§2)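 Compound at a final 1 μM was mixed into prewarmed mouse or human whole blood at 37 °C. At 0 and 60 min, blood aliquots were lysed with water and matrix-matched with plasma. Samples were precipitated with IS-containing buffer and analysed by LC-MS/MS. The blood/plasma ratio was taken from compound:IS peak-area ratios.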

[9] = Ratio of drug level in blood to plasma in mouse at 1 uM after 1 hr by LC-MS/MS analysis; type: ADME, cell-free; how it was run: as §2
[10] = Apparent permeability in MDCK-MDR1 cells at 3 uM after 60 mins by LC-MS/MS analysis; type: ADME, cell-based, Canis lupus familiaris; conditions: dog
How it was run: (§3)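 Papp was measured in MDR1-MDCK monolayers in HBSS at pH 7.4 (n=2), at 3 μM for 60 min. Transport was measured AB and BA, with and without the P-gp inhibitor GF120918. Monolayers were checked by TEER and Lucifer yellow. Analytes were measured by LC-MS/MS as analyte/IS area ratios. Amprenavir, prazosin and propranolol served as references.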

[11] = Intrinsic clearance in human liver microsomes at 0.5 uM in presence of NADPH measured up to 45 mins by UPLC/MS/MS analysis; type: ADME, Microsome; conditions: 0.75 h
How it was run: (§4)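 Compound at 0.5 μM was incubated with male CD1 mouse or human liver microsomes (0.5 mg/mL in 50 mM potassium phosphate, pH 7.4). The reaction was started with excess NADPH. Samples were taken at 0 and serial times up to 45 min, quenched in acetonitrile with internal standard and analysed by UPLC/MS/MS. Clint (mL/min/g tissue) was derived from t1/2 of parent remaining. Midazolam was the positive control.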

[12] = Clearance in CD-1 mouse at 5 mg/kg, iv after 5 mins to 24 hrs by LC-MS/MS analysis; type: ADME, organism-based; conditions: in vivo; how it was run: as §1
[13] = Cmax in C57BL/6 mouse assessed as 5-Fluoro-6-(trifluoromethyl)benzothiazol-2-amine level at 50 mg/kg, po adminstered via gavage as suspension after 15 mins to 24 hrs by LC-MS/MS analysis; type: ADME, organism-based; design: dose 50 mg/kg, route oral; conditions: in vivo
How it was run: (§5)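 Female C57BL/6 mice (n=3) were gavaged with 50 mg/kg parent compound as a 1% methylcellulose suspension. Whole blood was sampled at 15, 30, 45 min and 1, 2, 4, 8 and 24 h, diluted 1/2 with water and frozen.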

[14] = Efflux ratio of apparent permeability across […] in MDCK-MDR1 cells at 3 uM after 60 mins by LC-MS/MS analysis; type: ADME, cell-based, Canis lupus familiaris; conditions: dog, mdck-mdr1, 1 h; how it was run: as §3
[15] = Volume of drug distribution at steady state in CD-1 mouse at 5 mg/kg, iv after 5 mins to 24 hrs by LC-MS/MS analysis; type: ADME, organism-based; conditions: in vivo, read-out: Vdss; how it was run: as §1
[16] = Tmax in C57BL/6 mouse at 50 mg/kg, po after 15 mins to 24 hrs by LC-MS/MS analysis; type: ADME, organism-based; conditions: in vivo
[17] = Protein binding in human plasma at 2 uM after 4 hrs by LC-MS/MS analysis; type: ADME, cell-free
How it was run: (§6)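 Equilibrium dialysis was run in RED inserts with mouse or human plasma at a final concentration of 2 μM, in triplicate. The receiver side held PBS at pH 7.4. Plates were incubated for 4 h at 37 °C at about 150 rpm. Samples were matrix-matched, protein-precipitated and analysed by LC-MS/MS. %PPB = 100 − (buffer/plasma × 100).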

[18] = AUCt in C57BL/6 mouse at 50 mg/kg, po after 15 mins to 24 hrs by LC-MS/MS analysis; type: ADME, organism-based; design: dose 50 mg/kg, time upper 24 hr, time lower 0.25 hr, route oral; conditions: in vivo
[19] = Protein binding in mouse plasma at 2 uM after 4 hrs by LC-MS/MS analysis; type: ADME, cell-free; how it was run: as §6
[20] = Cmax in C57BL/6 mouse at 50 mg/kg, po after 15 mins to 24 hrs by LC-MS/MS analysis; type: ADME, organism-based; design: dose 50 mg/kg, route oral; conditions: in vivo
[21] = Intrinsic clearance in CD-1 mouse liver microsomes at 0.5 uM in presence of NADPH measured up to 45 mins by UPLC/MS/MS analysis; type: ADME, Microsome; conditions: 0.75 h; how it was run: as §4
[22] = AUC in C57BL/6 mouse assessed as 5-Fluoro-6-(trifluoromethyl)benzothiazol-2-amine level at 50 mg/kg, po adminstered via gavage as suspension after 15 mins to 24 hrs by LC-MS/MS analysis; type: ADME, organism-based; design: dose 50 mg/kg, time upper 24 hr, time lower 0.25 hr, route oral; conditions: in vivo; how it was run: as §5
[23] = Drug level in C57BL/6 mouse treated with 50 mg/kg, po N-(5-Fluoro-6-(trifluoromethyl)benzothiazol-2-yl)cyclopropanecarboxamide administered as suspension via gavage assessed as compound formation after 15 mins to 24 hrs by LC-MS/Ms analysis; type: ADME, organism-based; conditions: in vivo; how it was run: as §5

SMILES	IC50 (Trypanosoma cruzi [1]) [µM]	selectivity ratio [2]	IC50 (H9c2) [µM]	other results
CN(C(=O)C1CC1)c1nc2ccc(Cl)cc2s1	25	> 2	> 50	
O=C(Nc1nc2ccc(OC(F)(F)F)cc2s1)C1CC1	0.19	28	5	
FC(F)(F)c1ccc2nc(N/N=C/C3CC3)sc2c1	2.4	5	13	
O=C(Nc1nc2ccc(Cl)cc2s1)C1CCC1	1.32	> 38	> 50	
CC(C)(F)C(=O)Nc1nc2cc(F)c(C(F)(F)F)cc2s1	1	> 50	> 50	
CC(C)c1ccc2nc(NC(=O)C3CC3)sc2c1	1.19	> 50	> 50	
O=C(CC1CC1)Nc1nc2ccc(Cl)cc2s1	5.4	> 9	> 50	
CNS(=O)(=O)c1cc2sc(NC(=O)C3CC3)nc2cc1F	26	> 2	> 50	
O=C(Nc1nc2cc(C(F)(F)F)c(F)cc2s1)C1CC1	35	1	46	
CC(=O)N(CCCN(C)C)c1nc2ccc(C)cc2s1				IC50 (Trypanosoma cruzi [3]): 0.236 µM
O=C(Nc1nc2cc(F)c(C(F)(F)F)cc2s1)C1CC1	0.079	> 630	> 50	Activity (Trypanosoma cruzi [4]): Active; solubility kinetic [5]: 36 µM (≈ 11 µg/mL); solubility at 4 h [6]: 51 µg/mL (≈ 168 µM); half-life [7]: 0.97 h; blood plasma ratio at 1 h, 1 µM [8]: 0.8; blood plasma ratio at 1 h, 1 µM [9]: 1.2; Papp at 1 h, 3 µM [10]: 17.4 ×10⁻⁶ cm/s; CLH [11]: 0.41 mL/min/g; clearance [12]: 58.3 mL/min/kg; Cmax [13]: 634 ng/mL; Ratio [14]: 1.5; Vd [15]: 5.73 L/kg; Tmax [16]: 1.33 h; PPB [17]: Active; AUC(0-t) [18]: 31600 ng·h/mL; PPB [19]: Active; Cmax [20]: 3390 ng/mL; CLH [21]: 5.26 mL/min/g; AUC [22]: 10065.32 ng·h/mL
CC(C)(F)C(=O)Nc1nc2ccc(C(F)(F)F)cc2s1	0.13	> 384	> 50	
O=C(Nc1nc2ccc(Cl)cc2s1)C1CCOC1 (stereo unspecified)	4.4	> 11	> 50	
COc1cc2nc(NC(=O)C3CC3)sc2cc1C(F)(F)F	20	> 2.5	> 50	
Nc1nc2cc(F)c(C(F)(F)F)cc2s1				Drug metabolism [23]: Metabolite_Detected
O=C(CCO)Nc1nc2ccc(Cl)cc2s1	14	> 3	> 50	
CCCC(=O)Nc1nc2ccc(Cl)cc2s1	4.73	> 11	> 50	
O=C(Nc1nc2ccc(F)cc2s1)C1CC1	4.22	> 12	> 50	
O=C(Nc1nc2ccc(Cl)cc2s1)C1CC1	0.63	> 80	> 50	CLH [11]: 9.57 mL/min/g; IC50 (Trypanosoma cruzi [3]): 0.119 µM; CLH [21]: 2.51 mL/min/g
O=C(Nc1nc2cc(Cl)ccc2s1)C1CC1	0.32	> 158	> 50	
N#Cc1cc2sc(NC(=O)C3CC3)nc2cc1F	2.3	> 22	> 50	

SMILES	IC50 (Trypanosoma cruzi [1]) [µM]	selectivity ratio [2]	IC50 (H9c2) [µM]	other results
Cc1ccc2nc(NC(=O)C3CC3)sc2c1	4.52	> 11	> 50	
CC(C)(C)C(=O)Nc1nc2ccc(Cl)cc2s1	0.95	> 52	> 50	
CCCCN(C(=O)C1CC1)c1nc2ccc(Cl)cc2s1	> 50	1	> 50	
CCc1ccc2nc(NC(=O)C3CC3)sc2c1	0.14	> 357	> 50	CLH [11]: 10.4 mL/min/g; CLH [21]: 125 mL/min/g
CN(C)CCCN(C(=O)c1nc2ccccc2s1)c1nc2ccc(F)cc2s1				IC50 (Trypanosoma cruzi [3]): 0.1 µM
CC(C)(C)c1ccc2nc(NC(=O)C3CC3)sc2c1	7.85	4	32	
O=C(Nc1nc2cccc(Cl)c2s1)C1CC1	24	> 2	> 50	
N#Cc1cc2nc(NC(=O)C3CC3)sc2cc1C(F)(F)F	> 50		15.5	
O=C(Nc1nc2ccc(C(F)(F)F)cc2s1)C1CC1	0.1	> 500	> 50	CLH [11]: 0.94 mL/min/g; CLH [21]: 2.71 mL/min/g
O=S(=O)(Nc1nc2ccc(C(F)(F)F)cc2s1)C1CC1	> 50	< 0.13	6.6	
O=C(Nc1nc2ccc([N+](=O)[O-])cc2s1)C1CC1	0.04	> 1200	> 50	CLH [11]: 1.57 mL/min/g; CLH [21]: 3.06 mL/min/g
O=C(Nc1nc2ccc(Cl)cc2s1)C1COC1	4.4	> 11	> 50	
O=C(Nc1nc2c(Cl)cccc2s1)C1CC1	> 50		> 50	
CCOc1ccc2nc(NC(=O)C3CC3)sc2c1	2.5	> 20	> 50	
CC(C)C(=O)Nc1nc2cc(F)c(C(F)(F)F)cc2s1	0.25	> 200	> 50	
CCN(C(=O)C1CC1)c1nc2ccc(Cl)cc2s1	> 50	1	> 50	
Clc1ccc2nc(NCC3CC3)sc2c1	27	> 2	> 50	
CC(C)C(=O)Nc1nc2ccc(Cl)cc2s1	0.41	> 123	> 50	
O=C(C1CC1)N(CCO)c1nc2ccc(Cl)cc2s1	> 50	1	> 50	
CCS(=O)(=O)c1cc2sc(NC(=O)C3CC3)nc2cc1F	42	> 1	> 50	
Cc1cc2nc(NC(=O)C3CC3)sc2cc1C(F)(F)F	26	1	36	
